Measured values published in ChEMBL document CHEMBL1145532, “Role of peptide hydrophobicity in the mechanism of action of alpha-helical antimicrobial peptides” (Antimicrob Agents Chemother, 2007).
In brackets after ≈: the same amount, converted by molar mass.

Assays:
[1] = test system: Pseudomonas aeruginosa; test: Antimicrobial activity against Pseudomonas aeruginosa PAO1; format: functional
Summary of the method: (§1)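 Microtiter broth dilution in brain heart infusion (BHI). Cells were grown overnight at 37°C in BHI broth and diluted in the same medium. Serial peptide dilutions were inoculated to a final 5 x 10^5 CFU/ml and incubated at 37°C for 24 h. The MIC is the lowest peptide concentration that inhibited growth.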

[2] = test system: Pseudomonas aeruginosa; test: Antimicrobial activity against Pseudomonas aeruginosa WR5; format: functional; summary of the method: as §1
[3] = test system: Pseudomonas aeruginosa; test: Antimicrobial activity against Pseudomonas aeruginosa PAK; format: functional; summary of the method: as §1
[4] = test system: Pseudomonas aeruginosa; test: Antimicrobial activity against Pseudomonas aeruginosa PA14; format: functional; summary of the method: as §1
[5] = test system: Pseudomonas aeruginosa; test: Antimicrobial activity against Pseudomonas aeruginosa M2; format: functional; summary of the method: as §1
[6] = test system: Pseudomonas aeruginosa; test: Antimicrobial activity against Pseudomonas aeruginosa CP204; format: functional; summary of the method: as §1
[7] = Toxicity against human erythrocytes assessed as hemolysis after 18 hrs; format: cell-based; conditions: erythrocyte
Summary of the method: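 Unlysed cells were removed by centrifugation (800 x g), and hemoglobin release was read at 570 nm. The MHC is the maximal concentration causing no hemolysis. Control was 1% erythrocytes without peptide.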

[8] = Toxicity against human erythrocytes assessed as increase in hemolytic activity after 18 hrs relative to V13KL peptide; format: cell-based; conditions: erythrocyte
[9] = Toxicity against human erythrocytes assessed as hemolysis at 500 ug/ml after 18 hrs; conditions: erythrocyte

CC[C@H](C)[C@H](NC(=O)[C@H](CC(C)C)NC(=O)[C@H](CCCCN)NC(=O)[C@H](CC(C)C)NC(=O)[C@H](C)NC(=O)[C@@H](NC(=O)[C@H](Cc1c[nH]cn1)NC(=O)[C@H](CC(C)C)NC(=O)[C@@H](NC(=O)[C@@H](NC(=O)[C@H](CCCCN)NC(=O)[C@H](CCCCN)NC(=O)[C@H](CC(C)C)NC(=O)[C@H](CO)NC(=O)[C@H](CCCCN)NC(=O)[C@H](Cc1ccccc1)NC(=O)[C@@H](NC(=O)[C@H](CCCCN)NC(=O)[C@H](CC(C)C)NC(=O)[C@H](Cc1ccccc1)NC(=O)[C@H](CO)NC(=O)[C@H](CCCCN)NC(=O)[C@H](Cc1c[nH]c2ccccc12)NC(=O)[C@H](CCCCN)NC(C)=O)[C@@H](C)O)[C@@H](C)O)C(C)C)[C@@H](C)O)C(=O)N[C@@H](CO)C(=O)N[C@@H](CO)C(N)=O
MIC [1]: 15.6 µg/mL (≈ 5.07 µM)
MIC [2]: 250 µg/mL (≈ 81.3 µM)
MIC [3]: 15.6 µg/mL (≈ 5.07 µM)
MIC [4]: 62.5 µg/mL (≈ 20.3 µM)
MIC [5]: 31.3 µg/mL (≈ 10.2 µM)
MIC [6]: 7.8 µg/mL (≈ 2.54 µM)
Maximal concentration causing no hemolysis (MHC) [7]: 15.6 µg/mL
Activity [8]: 16

CC[C@H](C)[C@H](NC(=O)[C@H](C)NC(=O)[C@H](CCCCN)NC(=O)[C@H](CC(C)C)NC(=O)[C@H](C)NC(=O)[C@@H](NC(=O)[C@H](Cc1cnc[nH]1)NC(=O)[C@H](CC(C)C)NC(=O)[C@@H](NC(=O)[C@@H](NC(=O)[C@H](CCCCN)NC(=O)[C@H](CCCCN)NC(=O)[C@H](C)NC(=O)[C@H](CO)NC(=O)[C@H](CCCCN)NC(=O)[C@H](Cc1ccccc1)NC(=O)[C@@H](NC(=O)[C@H](CCCCN)NC(=O)[C@H](CC(C)C)NC(=O)[C@H](Cc1ccccc1)NC(=O)[C@H](CO)NC(=O)[C@H](CCCCN)NC(=O)[C@H](Cc1c[nH]c2ccccc12)NC(=O)[C@H](CCCCN)NC(C)=O)[C@@H](C)O)[C@@H](C)O)C(C)C)[C@@H](C)O)C(=O)N[C@@H](CO)C(=O)N[C@@H](CO)C(N)=O
MIC [1]: 31.3 µg/mL (≈ 10.5 µM)
MIC [2]: 250 µg/mL (≈ 83.6 µM)
MIC [3]: 125 µg/mL (≈ 41.8 µM)
MIC [4]: 62.5 µg/mL (≈ 20.9 µM)
MIC [5]: 31.3 µg/mL (≈ 10.5 µM)
MIC [6]: 7.8 µg/mL (≈ 2.61 µM)
Maximal concentration causing no hemolysis (MHC) [7]: 250 µg/mL
Activity [8]: 1
Activity [9]: Non-toxic

CC[C@H](C)[C@H](NC(=O)[C@H](C)NC(=O)[C@H](CCCCN)NC(=O)[C@H](CC(C)C)NC(=O)[C@H](C)NC(=O)[C@@H](NC(=O)[C@H](Cc1c[nH]cn1)NC(=O)[C@H](CC(C)C)NC(=O)[C@@H](NC(=O)[C@@H](NC(=O)[C@H](CCCCN)NC(=O)[C@H](CCCCN)NC(=O)[C@H](CC(C)C)NC(=O)[C@H](CO)NC(=O)[C@H](CCCCN)NC(=O)[C@H](Cc1ccccc1)NC(=O)[C@@H](NC(=O)[C@H](CCCCN)NC(=O)[C@H](CC(C)C)NC(=O)[C@H](Cc1ccccc1)NC(=O)[C@H](CO)NC(=O)[C@H](CCCCN)NC(=O)[C@H](Cc1c[nH]c2ccccc12)NC(=O)[C@H](CCCCN)NC(C)=O)[C@@H](C)O)[C@@H](C)O)C(C)C)[C@@H](C)O)C(=O)N[C@@H](CO)C(=O)N[C@@H](CO)C(N)=O
MIC [1]: 15.6 µg/mL (≈ 5.14 µM)
MIC [2]: 62.5 µg/mL (≈ 20.6 µM)
MIC [3]: 31.3 µg/mL (≈ 10.3 µM)
MIC [4]: 31.3 µg/mL (≈ 10.3 µM)
MIC [5]: 15.6 µg/mL (≈ 5.14 µM)
MIC [6]: 15.6 µg/mL (≈ 5.14 µM)
Maximal concentration causing no hemolysis (MHC) [7]: 31.3 µg/mL
Activity [8]: 8

Ac-KWKSFAKTFKSAKKTVLHTAAKAISS-NH2
MIC [1]: 500 µg/mL
MIC [2]: > 500 µg/mL
MIC [3]: > 500 µg/mL
MIC [4]: > 500 µg/mL
MIC [5]: > 500 µg/mL
MIC [6]: > 500 µg/mL
Maximal concentration causing no hemolysis (MHC) [7]: 1000 µg/mL
Activity [8]: 0.3

Ac-KWKSFAKTFKSAKKTVLHTALKAISS-NH2 [listing 1 of 2 here]
Maximal concentration causing no hemolysis (MHC) [7]: 1000 µg/mL
Activity [8]: 0.3

Ac-KWKSFAKTFKSAKKTVLHTALKAISS-NH2 [listing 2 of 2 here]
MIC [1]: 125 µg/mL
MIC [2]: 250 µg/mL
MIC [3]: 250 µg/mL
MIC [4]: 500 µg/mL
MIC [5]: 250 µg/mL
MIC [6]: 125 µg/mL

Ac-KWKSFLKTFKSAKKTVLHTALKLISS-NH2 [listing 1 of 2 here]
Maximal concentration causing no hemolysis (MHC) [7]: 62.5 µg/mL
Activity [8]: 4

Ac-KWKSFLKTFKSAKKTVLHTALKLISS-NH2 [listing 2 of 2 here]
MIC [1]: 31.3 µg/mL
MIC [2]: 62.5 µg/mL
MIC [3]: 62.5 µg/mL
MIC [4]: 31.3 µg/mL
MIC [5]: 31.3 µg/mL
MIC [6]: 15.6 µg/mL
